The target in data set [1] is T1, 5-hydroxytryptamine receptor 2C (Homo sapiens, UniProt P28335).
T1 sequence (P28335 whole entry): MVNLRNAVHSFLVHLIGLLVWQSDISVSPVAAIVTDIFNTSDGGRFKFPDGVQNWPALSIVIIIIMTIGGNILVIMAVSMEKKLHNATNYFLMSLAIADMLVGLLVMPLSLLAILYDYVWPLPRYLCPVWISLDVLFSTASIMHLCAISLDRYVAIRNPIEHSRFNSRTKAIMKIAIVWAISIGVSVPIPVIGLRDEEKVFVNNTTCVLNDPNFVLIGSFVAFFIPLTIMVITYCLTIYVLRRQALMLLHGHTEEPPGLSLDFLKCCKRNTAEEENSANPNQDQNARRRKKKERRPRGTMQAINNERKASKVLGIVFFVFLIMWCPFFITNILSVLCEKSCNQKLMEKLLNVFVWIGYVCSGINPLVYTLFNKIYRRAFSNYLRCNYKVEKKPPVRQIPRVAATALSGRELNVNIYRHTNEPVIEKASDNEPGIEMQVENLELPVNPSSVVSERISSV
As to the kind of experiment: Induction of 5HT2C receptor mediated increase in intracellular calcium concentration in HEK293 cells. In kind it is functional, cell-based. In short, it runs like this:
(§1)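 Recombinant cell lines stably expressed the respective 5-HT2 receptor subtype. Agonist-induced rises in intracellular calcium were read with a fluorescence-based assay.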
In general terms: Calcium assays in cells follow changes in intracellular calcium, usually with a dye or a luminescent sensor.

In data set [2] the target is 5-hydroxytryptamine receptor 2B (Homo sapiens, UniProt P41595). As to the kind of experiment: Induction of 5HT2B receptor mediated increase in intracellular calcium concentration in CHO cells. It is filed as functional, cell-based. In short, it runs like this: as §1
Data set [3] deals with 5-hydroxytryptamine receptor 2A (Homo sapiens, UniProt P28223). In words: Induction of 5HT2A receptor mediated increase in intracellular calcium concentration in CHO cells. In kind it is functional, cell-based. In a few lines:
as §1

Data set [4] has as its system Rattus norvegicus. In words: Reduction in food consumption in Sprague-Dawley rat at 20 mg/kg, ip after 4 hrs. It is filed as functional, organism-based. Also noted: dose 20 mg/kg. In short, it runs like this:
(§2)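 Male Sprague–Dawley rats, n = 10/group, were given vehicle, fenfluramine (positive control) or test compound intraperitoneally about 30 min before onset of the 12 h dark cycle. This was a 24 h acute feeding study, with food consumption recorded at 4 and 24 h.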

Data set [5] can be described thus: Clearance in rat at 1.2 mg/kg, iv. It is filed as ADME, organism-based. Also noted: dose 1.2 mg/kg, route intravenous. To be noted: in vivo.
The test system of data set [6] is Rattus norvegicus. In words: Reduction in food consumption in Sprague-Dawley rat at 20 mg/kg, ip after 24 hrs. It is filed as functional, organism-based. The arrangement: dose 20 mg/kg. In short, it runs like this:
as §2

The nature of data set [7]: Half life in rat at 1.2 mg/kg, iv. It is filed as ADME, organism-based. The arrangement: dose 1.2 mg/kg, route intravenous. To be noted: in vivo.
Data set [8] has as its system Rattus norvegicus. In words: Reduction in food consumption in ip dosed Sprague-Dawley rat. In kind it is functional, organism-based. In a few lines:
as §2

Data set [9] can be described thus: Brain to plasma AUC ratio in rat at 1.2 mg/kg, iv. It is filed as ADME, organism-based. To be noted: brain and plasma, read-out: Ratio AUC. Also noted: dose 1.2 mg/kg, route intravenous. In a few lines:
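Brain exposure was taken from cortex tissue. The ratio is AUC in cortex divided by AUC in plasma, after a single intravenous dose in rat.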

Data set [10] can be described thus: Oral bioavailability in rat at 10.6 mg/kg, po. It is filed as ADME, organism-based. Conditions: in vivo.

Active and inactive are the calls of the source.

Chain of 5-hydroxytryptamine receptor 2B (P41595 whole entry): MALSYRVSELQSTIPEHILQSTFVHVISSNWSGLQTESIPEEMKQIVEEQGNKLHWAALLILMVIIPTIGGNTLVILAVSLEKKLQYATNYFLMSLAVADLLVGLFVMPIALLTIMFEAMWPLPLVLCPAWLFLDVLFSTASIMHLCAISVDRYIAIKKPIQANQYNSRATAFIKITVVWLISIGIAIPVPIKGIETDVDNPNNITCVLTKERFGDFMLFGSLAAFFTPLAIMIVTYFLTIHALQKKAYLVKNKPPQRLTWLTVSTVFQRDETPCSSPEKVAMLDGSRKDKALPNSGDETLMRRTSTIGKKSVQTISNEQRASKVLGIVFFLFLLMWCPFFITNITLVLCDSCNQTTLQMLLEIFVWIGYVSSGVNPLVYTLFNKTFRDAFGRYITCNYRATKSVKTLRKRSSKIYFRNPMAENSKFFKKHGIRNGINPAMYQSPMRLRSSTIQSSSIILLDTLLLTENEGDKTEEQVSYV
Chain of 5-hydroxytryptamine receptor 2A (P28223 whole entry): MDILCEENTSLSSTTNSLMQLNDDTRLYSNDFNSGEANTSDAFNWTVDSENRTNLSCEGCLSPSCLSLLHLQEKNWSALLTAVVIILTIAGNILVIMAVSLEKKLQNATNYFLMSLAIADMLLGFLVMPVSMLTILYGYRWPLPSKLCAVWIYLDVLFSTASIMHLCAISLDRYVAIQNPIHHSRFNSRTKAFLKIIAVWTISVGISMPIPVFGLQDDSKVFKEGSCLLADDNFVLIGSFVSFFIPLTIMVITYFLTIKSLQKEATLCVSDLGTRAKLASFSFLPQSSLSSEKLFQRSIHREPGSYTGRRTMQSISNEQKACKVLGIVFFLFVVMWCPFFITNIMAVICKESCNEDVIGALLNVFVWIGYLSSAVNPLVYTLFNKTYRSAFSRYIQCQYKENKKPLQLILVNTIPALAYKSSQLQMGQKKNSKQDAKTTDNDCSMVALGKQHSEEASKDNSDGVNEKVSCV

For `C[C@@H]1C[C@H]2CNC[C@H]2N1c1nccc(C(F)(F)F)n1`, the EC50 (commonly the concentration that produces a half-maximal response) in data set [1] was found to be 57 nM; in data set [2] it was 48 nM; in data set [3], 25 nM.

On to `Clc1ccc(Cl)c(-c2ccnc(N3C[C@@H]4CCN[C@@H]4C3)n2)c1`, for which the EC50 in data set [1] was more than 20000 nM.

With `FC(F)(F)c1cccc(N2CC[C@H]3CNC[C@H]32)c1`, the EC50 in data set [1] was determined as 103 nM; in [2], 65 nM; in data set [3], 168 nM.

For `FC(F)(F)c1cccc([C@H]2CC[C@H]3CNC[C@H]32)c1`, the EC50 in data set [1] amounted to 420 nM; in data set [2], 187 nM; in [3], 1080 nM.

With `Clc1cccc(N2CC[C@H]3CNC[C@H]32)c1`, the EC50 in data set [1] turned out to be 503 nM; in data set [2], 59 nM; in data set [3] it was 416 nM.

For `Fc1cccc(N2CC[C@H]3CNC[C@H]32)c1`, the EC50 amounted to 319 nM in [1], 108 nM in [2] and 1120 nM in [3].

Regarding `Fc1ccc(F)c(-c2ccnc(N3C[C@@H]4CCN[C@@H]4C3)n2)c1`, the EC50 in data set [1] was more than 20000 nM.

Turning to `FC(F)(F)c1ccnc(N2CCC3CNCC32)n1` (racemic), the results for the EC50 in [1], in data set [2] and in data set [3] were 180 nM, 320 nM and 220 nM, respectively.

As to `FC(F)(F)c1ccnc(N2C[C@@H]3CCN[C@@H]3C2)n1`, the EC50 in [1] was more than 20000 nM.

Turning to `FC(F)(F)c1ccnc(N2CC[C@@H]3CNC[C@@H]32)n1`, the EC50 in [1] is 519 nM.

Regarding `Fc1ccc(F)c(-c2ccnc(N3CC[C@H]4CNC[C@H]43)n2)c1`, in data set [1], the EC50 was more than 1000 nM.

Turning to `C[C@H]1C[C@H]2CNC[C@H]2N1c1nccc(C(F)(F)F)n1`, the EC50 was determined as 22 nM in [1], 151 nM in data set [2] and 40 nM in data set [3].

Consider `FC(F)(F)c1ccnc(N2CC[C@H]3CNC[C@H]32)n1`, for which the result in [4] and in [6] was Active. For the same compound, the EC50 in data set [1] is 23 nM; in data set [2] it was 62 nM; in [3], 116 nM. Further, the clearance (as a rule, the volume of plasma or blood freed of the substance per unit of time) in data set [5] amounted to 6.71 mL/min/kg. Moreover, the half-life (usually the time needed for the level to fall by half in the phase considered) in [7] is 66 min. In [8], the Activity result is “Dose-dependent effect”. Further, the Kp in [9] turned out to be 14.5. Also, the bioavailability – broadly, dose-corrected exposure relative to a reference, in per cent – in data set [10] amounted to 6%.

On to `Clc1ccc(Cl)c(-c2ccnc(N3CC[C@H]4CNC[C@H]43)n2)c1`, for which, in data set [1], the EC50 was more than 1000 nM.

The values above are taken from ChEMBL document CHEMBL1148668, “The identification of pyrimidine-diazabicyclo[3.3.0]octane derivatives as 5-HT2C receptor agonists” (Bioorg Med Chem Lett, 2006).
